The source made the active and inactive calls. The rule behind the calls is not given here.
Legend:
[1] = Cytotoxicity against african green monkey Vero cells assessed as alteration in cell morphology by MTS assay; assay type: cell-based; conditions: chlorocebus sabaeus
In short: (§1)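 Uninfected host cells were exposed to compound and examined under the microscope. MCC was the minimal compound concentration causing a microscopically detectable change in normal cell morphology.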

HeLa [2] = assay: Cytotoxicity against human HeLa cells assessed as alteration in cell morphology by MTS assay; assay type: functional
In short: (§2)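 Uninfected host cells (HEL or HeLa) exposed to compounds […]. The minimal cytotoxic concentration (MCC) is the lowest concentration causing a microscopically detectable change in normal cell morphology. CC50 is the concentration giving a 50% fall in cell viability by the colorimetric formazan-based MTS assay.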

[3] = Cytotoxicity against CRFK cells assessed as decrease in cell viability by MTS assay; assay type: cell-based, Felis catus; conditions: cat
In short: (§3)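 Uninfected host cells were exposed to compound. CC50 was taken as the concentration giving a 50% fall in cell viability, measured by a colorimetric formazan-based MTS assay.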

MDCK = assay: Cytotoxicity against MDCK cells assessed as decrease in cell viability upto 100 uM by MTS assay; assay type: cell-based, Canis lupus familiaris; conditions: dog
HEL = assay: Cytotoxicity against HEL cells assessed as decrease in cell viability upto 100 uM by MTS assay; assay type: cell-based; conditions: human
HeLa [4] = assay: Cytotoxicity against human HeLa cells assessed as decrease in cell viability upto 100 uM by MTS assay; assay type: functional, cell-based
In short: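 Uninfected HeLa host cells were tested up to 100 μM. CC50 is the concentration causing a 50% drop in cell viability by colorimetric formazan-based MTS assay. Alternatively, MCC is the minimal concentration giving microscopically detectable alteration of normal cell morphology.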

Human respirovirus 3 = assay: Antiviral activity against Parainfluenza 3 virus infected in Vero cells assessed as inhibition of virus-induced cytopathic effect at 100 uM by MTS assay; assay type: functional, organism-based
In short: (§4)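 Vero cell monolayers were infected with the virus in cell-based CPE assays. EC50 is the concentration giving 50% inhibition of virus-induced cytopathic effect, scored visually or by MTS formazan colorimetric cell-viability read-out. The highest concentration tested was 100 μM for most compounds and lower for a few.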

[5] = system: Mammalian orthoreovirus 1; assay: Antiviral activity against Reovirus1 infected in Vero cells assessed as inhibition of virus-induced cytopathic effect at 100 uM by MTS assay; assay type: functional, organism-based; in short: as §4
Sindbis virus = assay: Antiviral activity against Sindbis virus infected in Vero cells assessed as inhibition of virus-induced cytopathic effect at 100 uM by MTS assay; assay type: functional, organism-based; in short: as §4
Feline coronavirus = assay: Antiviral activity against feline coronavirus infected in CRFK cells assessed as inhibition of virus-induced cytopathic effect at 100 uM by MTS assay; assay type: functional, organism-based
Felid alphaherpesvirus 1 = assay: Antiviral activity against feline herpes virus infected in CRFK cells assessed as inhibition of virus-induced cytopathic effect at 100 uM by MTS assay; assay type: functional, organism-based
Human alphaherpesvirus 1 = assay: Antiviral activity against HSV1 virus infected in HEL cells assessed as inhibition of virus-induced cytopathic effect at 100 uM by MTS assay; assay type: functional, organism-based
Human alphaherpesvirus 2 = assay: Antiviral activity against HSV2 virus infected in HEL cells assessed as inhibition of virus-induced cytopathic effect at 100 uM by MTS assay; assay type: functional, organism-based
Coxsackievirus B4 [6] = assay: Antiviral activity against Coxsackievirus B4 infected in HeLa cells assessed as inhibition of virus-induced cytopathic effect at 100 uM by MTS assay; assay type: functional, organism-based
In short: (§5)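 HeLa cells were infected with the virus, and compounds were tested up to 100 μM. EC50 is the concentration that halves virus-induced cytopathic effect, read by visual CPE scoring or by MTS formazan colorimetric viability measurement.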

[7] = system: Respiratory syncytial virus; assay: Antiviral activity against respiratory syncytial virus infected in HeLa cells assessed as inhibition of virus-induced cytopathic effect at 100 uM by MTS assay; assay type: functional, organism-based; in short: as §5
Coxsackievirus B4 [8] = assay: Antiviral activity against Coxsackievirus B4 infected in Vero cells assessed as inhibition of virus-induced cytopathic effect at 100 uM by MTS assay; assay type: functional, organism-based; in short: as §4
Punta Toro virus = assay: Antiviral activity against Punta Toro virus infected in Vero cells assessed as inhibition of virus-induced cytopathic effect at 100 uM by MTS assay; assay type: functional, organism-based; in short: as §4
[9] = Cytotoxicity against MDCK cells assessed as alteration in cell morphology by MTS assay; assay type: cell-based, Canis lupus familiaris; conditions: dog; in short: as §1
[10] = Cytotoxicity against MDCK cells assessed as decrease in cell viability by MTS assay; assay type: cell-based, Canis lupus familiaris; conditions: dog; in short: as §3
[11] = Cytotoxicity against HEL cells assessed as alteration in cell morphology by MTS assay; assay type: cell-based; conditions: human; in short: as §2
[12] = Cytotoxicity against CRFK cells assessed as decrease in cell viability upto 100 uM by MTS assay; assay type: cell-based, Felis catus; conditions: cat

| Structure (SMILES) | Activity (MDCK) | Activity (HEL) | Activity (HeLa [4]) | Activity (Human respirovirus 3) | Activity [5] | Activity (Sindbis virus) | Activity (Feline coronavirus) | Activity (Felid alphaherpesvirus 1) | Activity (Human alphaherpesvirus 1) | Activity (Human alphaherpesvirus 2) | Activity (Coxsackievirus B4 [6]) | Activity [7] | Activity (Coxsackievirus B4 [8]) | Activity (Punta Toro virus) | Activity [12] | also measured |
| --- | --- | --- | --- | --- | --- | --- | --- | --- | --- | --- | --- | --- | --- | --- | --- | --- |
| Nc1ncnc2c1ncn2C[C@H](O)CO [(S)-DHPA] |  |  |  |  |  |  |  |  |  |  |  |  |  |  |  | MCC [1]: > 250 µM; MCC (HeLa [2]): > 250 µM |
| Cc1cn(CN(CCOC(=O)C(C)(C)C)S(=O)(=O)c2ccc([N+](=O)[O-])cc2)c(=O)[nH]c1=O | Not Active | Not Active | inactive | inactive | inactive | inactive | inactive | inactive | inactive | inactive | inactive | inactive | inactive | inactive |  | CC50 [3]: 53 µM |
| CC(N)C12CC3CC(CC(C3)C1)C2 (stereo unspecified) [RIMANTADINE] |  |  |  |  |  |  |  |  |  |  |  |  |  |  |  | MCC [9]: > 100 µM; CC50 [10]: > 100 µM |
| NC12CC3CC(CC(C3)C1)C2 [AMANTADINE] |  |  |  |  |  |  |  |  |  |  |  |  |  |  |  | MCC [9]: > 100 µM; CC50 [10]: > 100 µM |
| Nc1nc(O)c2ncn(COC(CO)CO)c2n1 [GANCICLOVIR] |  |  |  |  |  |  |  |  |  |  |  |  |  |  |  | CC50 [3]: > 100 µM; MCC [11]: > 100 µM |
| O=c1[nH]c(=O)n([C@H]2C[C@H](O)[C@@H](CO)O2)cc1/C=C/Br [BRIVUDINE] |  |  |  |  |  |  |  |  |  |  |  |  |  |  |  | MCC [1]: > 250 µM; MCC (HeLa [2]): > 250 µM; MCC [11]: > 250 µM |
| CC(C)(C)C(=O)OCCN(Cn1cc(F)c(=O)[nH]c1=O)S(=O)(=O)c1cccc(N)c1 | Not Active | Not Active | inactive | inactive | inactive | inactive | inactive | inactive | inactive | inactive | inactive | inactive | inactive | inactive | Not Active |  |
| Cc1cn(CN(CCOC(=O)C(C)(C)C)S(=O)(=O)c2cccc(N)c2)c(=O)[nH]c1=O | Not Active | Not Active | inactive | inactive | inactive | inactive | inactive | inactive | inactive | inactive | inactive | inactive | inactive | inactive | Not Active |  |
| CC(=O)Nc1ccc(S(=O)(=O)N(CCO)Cn2cc(C)c(=O)[nH]c2=O)cc1 | Not Active | Not Active | inactive | inactive | inactive | inactive | inactive | inactive | inactive | inactive | inactive | inactive | inactive | inactive | Not Active |  |

From ChEMBL document CHEMBL1144203, “Synthesis and antiviral evaluation of acyclic azanucleosides developed from sulfanilamide as a lead structure” (Bioorg Med Chem, 2008)
